Data as given in PMC7888308 (ACS Pharmacology & Translational Science, 2021).
Positions count from the first letter of the chain named. Converted amounts (≈) assume the structure as drawn.

What was measured:
[1] = target: T1, wild-type UGT1A1 (Homo sapiens, UniProt P22309); test: glucuronidation by wild-type UGT1A1 expressed in COS-7 cells; format: in vitro ADME; settings: 20 μM drug, 24 h
T1 sequence (P22309 26-533): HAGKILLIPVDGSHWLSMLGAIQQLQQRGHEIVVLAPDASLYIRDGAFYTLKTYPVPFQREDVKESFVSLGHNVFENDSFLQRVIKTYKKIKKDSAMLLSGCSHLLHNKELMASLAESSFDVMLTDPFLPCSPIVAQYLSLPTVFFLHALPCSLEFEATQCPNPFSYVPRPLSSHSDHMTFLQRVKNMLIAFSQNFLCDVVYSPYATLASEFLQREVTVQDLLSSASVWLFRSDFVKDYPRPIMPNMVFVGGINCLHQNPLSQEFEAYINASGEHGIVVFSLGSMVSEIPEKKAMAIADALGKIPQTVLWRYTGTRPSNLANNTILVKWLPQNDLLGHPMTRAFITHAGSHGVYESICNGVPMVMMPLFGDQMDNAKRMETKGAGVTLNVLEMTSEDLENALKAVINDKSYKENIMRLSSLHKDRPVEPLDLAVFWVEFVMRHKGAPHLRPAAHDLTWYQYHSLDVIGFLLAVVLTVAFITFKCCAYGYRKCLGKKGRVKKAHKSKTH

[2] = target: T2, UGT1A1 P152T (Homo sapiens, UniProt P22309, P152T); test: glucuronidation by UGT1A1 P152T expressed in COS-7 cells; format: in vitro ADME; settings: 20 μM drug, 24 h, compared to wild-type UGT1A1
T2 sequence (P22309 26-533 P152T): T1 sequence (P22309 26-533) with P127T

[3] = test system: UGT1A9; settings: reaction phenotyping; cited from earlier work
[4] = test system: human kidney microsomes; test: human kidney microsome metabolism experiment; format: in vitro ADME; settings: CAB 10 μM, microsomes 0.5 mg/mL, UGT cofactor, 60 min, 37 °C
[5] = pH 6.8 phosphate buffer at 20 °C; cited from earlier work
[6] = test system: HIV integrase; settings: in vitro assays; cited from earlier work
[7] = test system: UGT1A1; settings: reaction phenotyping; cited from earlier work
[8] = HPTN 077 participants, South Africa, Brazil, Malawi, United States; cited from earlier work
[9] = target: T3, UGT1A9 H217Y (Homo sapiens, UniProt O60656, H217Y); test: CAB glucuronidation by UGT1A9 H217Y expressed in COS-7 cells; format: in vitro ADME
T3 sequence (O60656 26-530 H217Y): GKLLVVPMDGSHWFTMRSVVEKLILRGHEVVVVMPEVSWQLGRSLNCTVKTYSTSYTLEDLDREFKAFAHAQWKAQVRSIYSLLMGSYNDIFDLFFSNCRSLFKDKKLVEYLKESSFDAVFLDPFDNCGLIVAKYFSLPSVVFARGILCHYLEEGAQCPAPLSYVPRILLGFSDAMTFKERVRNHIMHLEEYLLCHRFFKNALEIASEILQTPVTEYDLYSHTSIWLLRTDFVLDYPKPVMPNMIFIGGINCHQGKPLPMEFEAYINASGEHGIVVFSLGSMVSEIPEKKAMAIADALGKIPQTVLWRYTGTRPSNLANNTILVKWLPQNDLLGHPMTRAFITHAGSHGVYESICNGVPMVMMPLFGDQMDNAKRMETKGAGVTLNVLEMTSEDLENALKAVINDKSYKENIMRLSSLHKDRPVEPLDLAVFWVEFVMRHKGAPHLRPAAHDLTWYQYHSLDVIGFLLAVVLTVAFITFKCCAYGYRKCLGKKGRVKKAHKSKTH

[10] = target: T4, UGT1A9 R464G (Homo sapiens, UniProt O60656, R464G); test: CAB glucuronidation by UGT1A9 R464G expressed in COS-7 cells; format: in vitro ADME
T4 sequence (O60656 26-530 R464G): T3 sequence (O60656 26-530 H217Y) with Y192H, R439G

[11] = test system: human liver microsomes; test: human liver microsome metabolism experiment; format: in vitro ADME; settings: CAB 10 μM, microsomes 0.5 mg/mL, UDPGA, 60 min, 37 °C
Summary of the method: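 Pooled liver microsomes (50 mixed-sex donors, 0.5 mg/mL) were preincubated 5 min at 37 °C with test compound (10 μM) in 100 mM potassium phosphate, pH 7.4. A UGT reaction mixture containing 25 mM UDPGA plus alamethicin was added, and reactions ran 60 min at 37 °C. Acetonitrile quench, centrifugation, drying and methanol reconstitution followed. Glucuronide was detected by LC–MS/MS using the m/z 582 → 406 transition.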

[12] = target: T5, UGT1A9 wild-type (Homo sapiens, UniProt O60656); test: CAB glucuronidation by UGT1A9 wild-type expressed in COS-7 cells; format: in vitro ADME
T5 sequence (O60656 26-530): T3 sequence (O60656 26-530 H217Y) with Y192H

glucuronidation in cells transfected with wild-type UGT1A1 [1] | glucuronidated metabolite in cells expressing UGT1A1 P152T [2] | formation of CAB-glucuronide by UGT1A9 H217Y ([9]; 24 h incubation with CAB) | CAB-glucuronide production by UGT1A9 H217Y ([9]; 48 h treatment with CAB) | formation of CAB-glucuronide by UGT1A9 R464G ([10]; 24 h incubation with CAB) | CAB-glucuronide production by UGT1A9 R464G ([10]; 48 h treatment with CAB) | metabolite formed in human liver microsomes [11] | formation of CAB-glucuronide by UGT1A9 wild-type ([12]; 24 h incubation with CAB) | CAB-glucuronide production by UGT1A9 wild-type ([12]; 48 h treatment with CAB) | Structure (SMILES) | fractional contribution of UGT1A9 to CAB metabolism [3] | metabolite formation in human kidney microsomes [4] | aqueous solubility [5] | efficacy of inhibition of integrase-catalyzed viral DNA strand transfer [6] | fractional contribution of UGT1A1 to CAB metabolism [7] | tolerability [8] | additional metabolites in human liver microsomes [11]
readily glucuronidated | undetectable | – | – | – | – | – | – | – | C[C@@H]1CCO[C@H]2Cn3cc(C(=O)NCc4ccc(F)cc4F)c(=O)c(O)c3C(=O)N12 [DTG, dolutegravir] | – | – | – | – | – | – | –
– | marked reduction | – | – | – | – | – | – | – | CCc1c2c(nc3ccc(O)cc13)-c1cc3c(c(=O)n1C2)COC(=O)[C@]3(O)CC [SN-38, 7-ethyl-10-hydroxycamptothecin] | – | – | – | – | – | – | –
readily glucuronidated | undetectable | not observed | able to detect | not observed | not detectable above the background | identified as CAB-glucuronide | not observed | able to detect | C[C@H]1CO[C@@H]2Cn3cc(C(=O)NCc4ccc(F)cc4F)c(=O)c(O)c3C(=O)N12 [CAB, Cabotegravir] | 0.33 | observed the formation of CAB-glucuronide | 15 µg/mL (≈ 37 µM) | low or subnanomolar | 0.67 | well tolerated | no additional metabolites of CAB were detected
